Measured values as given in ChEMBL document CHEMBL5724801, “EUbOPEN Chemogenomics Library - Multiplex” (2024).
Several values for one entry are separate records, joined by “and”; a condition that tells them apart may be missing. Identical values can stand only once.

Key:
Type in all cases: toxicity, cell-based
Fibroblast = experiment: Multiplex assay against human fibroblast
How it was run: (§1)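 Values for tubulin, mitochondrial-mass and membrane-permeability phenotypes are per cents of cells with healthy nuclei. These cells were identified by CellPathfinder machine-learning gating of live cells that had been stained at seeding with Hoechst33342, BioTracker Green Microtubule Cytoskeleton Dye, MitoTracker Red and Annexin V Alexa Fluor 680 and imaged on a CQ1 microscope at 37°C and 5% CO2 after compound addition. The gating first set Hoechst high-intensity objects apart from normal cells, then split normal cells into healthy, pyknosed or fragmented nuclei, and pyknosed cells into mitotic or apoptotic.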

HEK-293T = experiment: Multiplex assay against HEK293T; settings: human; how it was run: as §1
U2OS = experiment: Multiplex assay against U2OS; settings: human; how it was run: as §1
[1] = 12 h, 1 µM, compound concentration 1 uM
[2] = 12 h, 10 µM, compound concentration 10 uM
[3] = 24 h, 1 µM, compound concentration 1 uM
[4] = 24 h, 10 µM, compound concentration 10 uM
[5] = 48 h, 1 µM, compound concentration 1 uM
[6] = 48 h, 10 µM, compound concentration 10 uM

## CC(C)c1noc(N2CCC(COc3ccc(-c4ccc(S(C)(=O)=O)cc4)nc3)CC2)n1 [GSK-1292263]
Fibroblast; [1]
  Population Apoptotic (%): 38% and 29%
  Population Fragmented Nuclei (%): 14% and 18%
  Population Healthy Nuclei (%): 74% and 50%
  Population Hoechst High Intensity Objects (%): 2% and 6%
  Population Membrane Permeable-Phenotype (%): 0% and 4%
  Population Mitochondria Different-Phenotype (%): 1% and 5%
  Population Mitotic Cells (%): 61% and 70%
  Population Normal (%): 97% and 93%
  Population Pyknosed Nuclei (%): 11% and 31%
  Population Tubulin-Different-Phenotype (%): 21% and 41%
  Total Cell Count: 189 and 149
Fibroblast; [2]
  Population Apoptotic (%): 39% and 35%
  Population Healthy Nuclei (%): 65% and 45%
  Population Hoechst High Intensity Objects (%): 3% and 2%
  Population Membrane Permeable-Phenotype (%): 1% and 6%
  Population Mitochondria Different-Phenotype (%): 5% and 10%
  Population Mitotic Cells (%): 60% and 64%
  Population Normal (%): 96% and 97%
  Population Pyknosed Nuclei (%): 26% and 27%
  Population Tubulin-Different-Phenotype (%): 39% and 61%
  Total Cell Count: 162 and 145
Fibroblast; [3]
  Population Apoptotic (%): 50% and 44%
  Population Fragmented Nuclei (%): 9% and 20%
  Population Healthy Nuclei (%): 78% and 53%
  Population Hoechst High Intensity Objects (%): 3% and 7%
  Population Membrane Permeable-Phenotype (%): 1% and 4%
  Population Mitochondria Different-Phenotype (%): 0% and 2%
  Population Mitotic Cells (%): 50% and 55%
  Population Normal (%): 96% and 92%
  Population Pyknosed Nuclei (%): 11% and 25%
  Population Tubulin-Different-Phenotype (%): 17% and 41%
  Total Cell Count: 182 and 142
Fibroblast; [4]
  Population Apoptotic (%): 52% and 46%
  Population Fragmented Nuclei (%): 12% and 21%
  Population Healthy Nuclei (%): 67% and 55%
  Population Hoechst High Intensity Objects (%): 2% and 3%
  Population Membrane Permeable-Phenotype (%): 1% and 10%
  Population Mitochondria Different-Phenotype (%): 5% and 10%
  Population Mitotic Cells (%): 47% and 53%
  Population Normal (%): 97% and 96%
  Population Pyknosed Nuclei (%): 20% and 23%
  Population Tubulin-Different-Phenotype (%): 50% and 56%
  Total Cell Count: 168 and 123
Fibroblast; [5]
  Population Apoptotic (%): 66% and 54%
  Population Fragmented Nuclei (%): 19% and 27%
  Population Healthy Nuclei (%): 74% and 47%
  Population Hoechst High Intensity Objects (%): 3% and 8%
  Population Membrane Permeable-Phenotype (%): 0% and 13%
  Population Mitochondria Different-Phenotype (%): 1% and 4%
  Population Mitotic Cells (%): 33% and 45%
  Population Normal (%): 96% and 91%
  Population Tubulin-Different-Phenotype (%): 22% and 55%
  Total Cell Count: 193 and 156
Fibroblast; [6]
  Population Apoptotic (%): 63% and 50%
  Population Fragmented Nuclei (%): 13% and 31%
  Population Healthy Nuclei (%): 65% and 51%
  Population Hoechst High Intensity Objects (%): 2% and 0%
  Population Membrane Permeable-Phenotype (%): 0% and 9%
  Population Mitochondria Different-Phenotype (%): 8% and 14%
  Population Mitotic Cells (%): 36% and 50%
  Population Normal (%): 97% and 100%
  Population Pyknosed Nuclei (%): 20% and 17%
  Population Tubulin-Different-Phenotype (%): 48% and 76%
  Total Cell Count: 164 and 125
HEK-293T; [1]
  Population Apoptotic (%): 37% and 25%
  Population Fragmented Nuclei (%): 8% and 6%
  Population Healthy Nuclei (%): 78% and 86%
  Population Hoechst High Intensity Objects (%): 5% and 6%
  Population Membrane Permeable-Phenotype (%): 0%
  Population Mitochondria Different-Phenotype (%): 42% and 53%
  Population Mitotic Cells (%): 62% and 74%
  Population Normal (%): 94% and 93%
  Population Pyknosed Nuclei (%): 12% and 7%
  Population Tubulin-Different-Phenotype (%): 32% and 13%
  Total Cell Count: 440 and 522
HEK-293T; [2]
  Population Apoptotic (%): 50% and 43%
  Population Fragmented Nuclei (%): 6% and 7%
  Population Healthy Nuclei (%): 71% and 78%
  Population Hoechst High Intensity Objects (%): 13% and 16%
  Population Membrane Permeable-Phenotype (%): 0%
  Population Mitochondria Different-Phenotype (%): 69% and 77%
  Population Mitotic Cells (%): 50% and 56%
  Population Normal (%): 86% and 83%
  Population Pyknosed Nuclei (%): 22% and 13%
  Population Tubulin-Different-Phenotype (%): 55% and 40%
  Total Cell Count: 311 and 279
HEK-293T; [3]
  Population Apoptotic (%): 23% and 25%
  Population Fragmented Nuclei (%): 8% and 7%
  Population Healthy Nuclei (%): 78% and 82%
  Population Hoechst High Intensity Objects (%): 5% and 3%
  Population Membrane Permeable-Phenotype (%): 0%
  Population Mitochondria Different-Phenotype (%): 27% and 29%
  Population Mitotic Cells (%): 76% and 74%
  Population Normal (%): 94% and 96%
  Population Pyknosed Nuclei (%): 12% and 9%
  Population Tubulin-Different-Phenotype (%): 25% and 9%
  Total Cell Count: 545 and 608
HEK-293T; [4]
  Population Apoptotic (%): 64% and 46%
  Population Fragmented Nuclei (%): 8% and 11%
  Population Healthy Nuclei (%): 79% and 74%
  Population Hoechst High Intensity Objects (%): 8% and 10%
  Population Membrane Permeable-Phenotype (%): 0%
  Population Mitochondria Different-Phenotype (%): 58% and 59%
  Population Mitotic Cells (%): 35% and 53%
  Population Normal (%): 91% and 89%
  Population Pyknosed Nuclei (%): 12% and 13%
  Population Tubulin-Different-Phenotype (%): 49% and 28%
  Total Cell Count: 384 and 354
HEK-293T; [5]
  Population Apoptotic (%): 22% and 23%
  Population Fragmented Nuclei (%): 10%
  Population Healthy Nuclei (%): 81% and 83%
  Population Hoechst High Intensity Objects (%): 3% and 1%
  Population Membrane Permeable-Phenotype (%): 1%
  Population Mitochondria Different-Phenotype (%): 23% and 14%
  Population Mitotic Cells (%): 77% and 76%
  Population Normal (%): 96% and 98%
  Population Pyknosed Nuclei (%): 8% and 5%
  Population Tubulin-Different-Phenotype (%): 14% and 10%
  Total Cell Count: 865 and 882
HEK-293T; [6]
  Population Apoptotic (%): 32% and 30%
  Population Fragmented Nuclei (%): 10% and 13%
  Population Healthy Nuclei (%): 79% and 78%
  Population Hoechst High Intensity Objects (%): 10% and 5%
  Population Membrane Permeable-Phenotype (%): 0%
  Population Mitochondria Different-Phenotype (%): 50% and 37%
  Population Mitotic Cells (%): 67% and 69%
  Population Normal (%): 89% and 94%
  Population Pyknosed Nuclei (%): 9% and 8%
  Population Tubulin-Different-Phenotype (%): 28% and 18%
  Total Cell Count: 506 and 595
U2OS; [1]
  Population Apoptotic (%): 72% and 100%
  Population Fragmented Nuclei (%): 27% and 16%
  Population Healthy Nuclei (%): 62% and 77%
  Population Hoechst High Intensity Objects (%): 2% and 1%
  Population Membrane Permeable-Phenotype (%): 3% and 4%
  Population Mitochondria Different-Phenotype (%): 2% and 0%
  Population Normal (%): 97% and 98%
  Population Pyknosed Nuclei (%): 10% and 5%
  Population Tubulin-Different-Phenotype (%): 0% and 2%
  Total Cell Count: 177 and 114
U2OS; [2]
  Population Apoptotic (%): 90% and 100%
  Population Fragmented Nuclei (%): 31% and 20%
  Population Healthy Nuclei (%): 60% and 73%
  Population Hoechst High Intensity Objects (%): 2% and 0%
  Population Membrane Permeable-Phenotype (%): 10%
  Population Mitochondria Different-Phenotype (%): 6% and 8%
  Population Mitotic Cells (%): 10% and 0%
  Population Normal (%): 97% and 100%
  Population Pyknosed Nuclei (%): 7% and 5%
  Population Tubulin-Different-Phenotype (%): 6%
  Total Cell Count: 262 and 134
U2OS; [3]
  Population Apoptotic (%): 63% and 66%
  Population Fragmented Nuclei (%): 32% and 15%
  Population Healthy Nuclei (%): 57% and 77%
  Population Hoechst High Intensity Objects (%): 1% and 0%
  Population Membrane Permeable-Phenotype (%): 5% and 2%
  Population Mitochondria Different-Phenotype (%): 2%
  Population Mitotic Cells (%): 36% and 33%
  Population Normal (%): 98% and 99%
  Population Pyknosed Nuclei (%): 9% and 6%
  Population Tubulin-Different-Phenotype (%): 3% and 1%
  Total Cell Count: 236 and 145
U2OS; [4]
  Population Apoptotic (%): 92% and 66%
  Population Fragmented Nuclei (%): 25% and 15%
  Population Healthy Nuclei (%): 65% and 75%
  Population Hoechst High Intensity Objects (%): 0% and 2%
  Population Membrane Permeable-Phenotype (%): 10% and 6%
  Population Mitochondria Different-Phenotype (%): 3% and 5%
  Population Normal (%): 99% and 97%
  Population Pyknosed Nuclei (%): 9% and 8%
  Population Tubulin-Different-Phenotype (%): 3% and 2%
  Total Cell Count: 284 and 143
U2OS; [5]
  Population Apoptotic (%): 77% and 90%
  Population Fragmented Nuclei (%): 23% and 15%
  Population Healthy Nuclei (%): 69% and 74%
  Population Hoechst High Intensity Objects (%): 2% and 1%
  Population Membrane Permeable-Phenotype (%): 3% and 6%
  Population Mitochondria Different-Phenotype (%): 3% and 2%
  Population Mitotic Cells (%): 22% and 10%
  Population Normal (%): 97% and 98%
  Population Pyknosed Nuclei (%): 6% and 10%
  Population Tubulin-Different-Phenotype (%): 2% and 1%
  Total Cell Count: 339 and 201
U2OS; [6]
  Population Apoptotic (%): 87% and 83%
  Population Fragmented Nuclei (%): 22% and 12%
  Population Healthy Nuclei (%): 68% and 77%
  Population Hoechst High Intensity Objects (%): 4% and 1%
  Population Membrane Permeable-Phenotype (%): 6% and 5%
  Population Mitochondria Different-Phenotype (%): 2% and 4%
  Population Mitotic Cells (%): 12% and 16%
  Population Normal (%): 95% and 98%
  Population Pyknosed Nuclei (%): 9%
  Population Tubulin-Different-Phenotype (%): 2% and 4%
  Total Cell Count: 354 and 189
